Measurements pooled from the literature.
Protocols differ between the studies behind these lines.
Target: Maternal embryonic leucine zipper kinase (MELK, Homo sapiens, UniProt Q14680)

Cc1cnc(Nc2ccc(C(=O)N3CCC(N4CCCC4)CC3)cc2)nc1-c1cc2ccccc2s1
remaining binding (binding; competition with immobilised ligand; 1 µM): 81%

COc1ccc2c(c1)O[C@H](c1ccc(OC)c(OC)c1)C[C@@H]2NC(=O)C1(c2ccc3c(c2)OC(F)(F)O3)CC1
remaining binding (cell-free assay; competition with immobilised ligand; 1 µM): 78%

COc1cnc(Nc2cccc(S(N)(=O)=O)c2)nc1N1CCN(c2ccccc2)CC1
remaining binding (binding; competition with immobilised ligand; 1 µM): 88%

FC(F)(F)Oc1cccc(-c2cnc3ccc(-c4ccncc4)nn23)c1
remaining binding (cell-free assay; competition with immobilised ligand; 5 µM): 56%

O=C(c1ccc(Nc2nccc(-c3cc4ccccc4s3)n2)cc1)N1CCC(N2CCCC2)CC1
remaining binding (binding; competition with immobilised ligand; 1 µM): 100%

CCN1CCN(Cc2ccc(C(=O)Nc3ccc(C)c(Oc4ccc5c(c4)CC(=O)N5)c3)cc2C(F)(F)F)CC1
remaining binding (binding; competition with immobilised ligand; 1 µM): 100%

O=C(NCCCC1CCCCC1)c1ccc(CNC(=O)c2cnn(-c3ccccc3)c2C(F)(F)F)cc1
remaining binding (cell-free assay; competition with immobilised ligand; 0.1 µM): 80%

C=CC(=O)N1CCC(C(=O)NCC(=O)N2CCN(c3nc(-c4cnc(N)nc4C(F)F)nc(N4CCOCC4)n3)CC2)CC1
remaining binding (binding; competition with immobilised ligand; 1 µM): 100%

COc1ccnn2ncc(-c3ccnc(N(C)C)n3)c12
remaining binding (binding; 1 µM): 100%

Nc1ncc2c(n1)-c1c([nH]c3ccc(C#CC4CC4)cc13)CCCC2
remaining binding (binding; competition with immobilised ligand; 1 µM): 100%

c1cnn2ncc(-c3ccnc(N4CCC45COC5)n3)c2c1
remaining binding (binding; 1 µM): 52%

O=C(NCC1CCOCC1)c1n[nH]cc1NC(=O)c1c(F)cccc1F
remaining binding (binding; competition with immobilised ligand; 1 µM): 69%

Cc1cnn2ncc(-c3ccnc(N(C)C)n3)c2c1
remaining binding (binding; 1 µM): 100%

O=C(c1ccc(Nc2ncc(Cl)c(-c3cc4ccccc4s3)n2)cc1)N1CCC(N2CCCC2)CC1
remaining binding (binding; competition with immobilised ligand; 1 µM): 64%

C[C@H]1CCN(c2nccc(-c3cnn4ncccc34)n2)C1
remaining binding (binding; 1 µM): 33%

O=S(=O)(NC1CCC(c2cc(F)ccc2F)(S(=O)(=O)c2ccc(Cl)cc2)CC1)C(F)(F)F (stereo not shown)
remaining binding (cell-free assay; competition with immobilised ligand; 1 µM): 69%

F[C@@H]1CCN(c2nccc(-c3cnn4ncccc34)n2)C1
remaining binding (binding; 1 µM): 100%

CC(=O)N1CCC(c2ccc(C(=O)NC3=NCCN3)cc2C(F)(F)F)CC1
remaining binding (cell-free assay; competition with immobilised ligand; 1 µM): 100%

CN(CCCC(F)(F)F)c1nccc(-c2cnn3ncccc23)n1
remaining binding (binding; 1 µM): 94%

CC(=O)C1=C(C)N(c2cccc(C(F)(F)F)c2)C(=O)N[C@@H]1c1ccc(C#N)nc1
remaining binding (cell-free assay; competition with immobilised ligand; 1 µM): 88.2%

CN(C)c1nccc(-c2cnc3ncccn23)n1
remaining binding (binding; 1 µM): 100%

CCCCN(CCCC)C(=O)CN1C[C@H](c2cc(OC)c3c(c2)OCO3)[C@@H](C(=O)O)[C@@H]1CC(C)(C)CCC
remaining binding (cell-free assay; competition with immobilised ligand; 1 µM): 100%
